Measurements reported in ChEMBL document CHEMBL1125548, “Synthesis and pharmacological studies of N-substituted 6-[(2-aminoethyl)amino]-1,3-dimethyl-2,4(1H,3H)-pyrimidinediones, novel class III antiarrhythmic agents” (1992).

Assays:
[1] = system: Canis familiaris; assay: The percentage change of the duration of action potential at 75% repolarization was measured before and after the administration at 1.0 ug/mL; type: functional, Canis lupus familiaris
Outline: (§1)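 Canine right-ventricular Purkinje fibers (mongrel dogs 7–11 kg, thiopental-anesthetized) superfused with Tyrode's (pH 7.5, 36 °C, gassed 95% O2/5% CO2). Compounds diluted from 1 mM water stock and added cumulatively. Readings taken 20 min after solution exchange. Result given as percent change in action potential duration.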

[2] = system: Canis familiaris; assay: Percentage change of the duration of action potential at 75% repolarization was measured before and after the administration at 10.0 ug/mL; type: functional, Canis lupus familiaris; outline: as §1
[3] = system: Canis familiaris; assay: The percentage change of the duration of action potential at 75% repolarization was measured before and after the administration at 3.0 ug/mL; type: functional, Canis lupus familiaris; outline: as §1
[4] = system: Canis familiaris; assay: The prolongation effect of the atrial and ventricular effective refractory period was measured before and after the administration at 0.1 mg/kg; type: functional, Canis lupus familiaris, Cardiac atrium; details: dose 1.0 mg/kg; in the assay text read “1.0 mg/kg” for “0.1 mg/kg”
Outline: (§2)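 In vivo, mongrel dogs of either sex (7–13 kg), anesthetized with pentobarbital sodium 30 mg/kg iv. Left femoral artery cannulated for arterial pressure, femoral vein for drug dosing. Effective refractory period measured before and after administration.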

[5] = system: Canis familiaris; assay: The prolongation effect of the atrial and ventricular effective refractory period was measured before and after the administration at 0.3 mg/kg; type: functional, Canis lupus familiaris, Cardiac atrium; outline: as §2
[6] = system: Canis familiaris; assay: The prolongation effect of the atrial and ventricular effective refractory period was measured before and after the administration at 3 mg/kg; type: functional, Canis lupus familiaris, Cardiac atrium; outline: as §2
[7] = system: Canis familiaris; assay: The prolongation effect of the atrial and ventricular effective refractory period was measured before and after the administration at 1 mg/kg; type: functional, Canis lupus familiaris, Cardiac atrium; outline: as §2
[8] = species: Canis familiaris; assay: Action potential amplitude at 0 (ug/mL) concentration; type: functional, Canis lupus familiaris
Outline: (§3)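 Purkinje fibers from right ventricle of mongrel dogs (7–11 kg, thiopental sodium 30 mg/kg iv), superfused in organ bath with Tyrode's solution (pH 7.5, 95% O2/5% CO2) at 36 °C. Compounds from 1 mM aqueous stock diluted in Tyrode's, given cumulatively. Data taken 20 min after each solution change. Means ± SD of seven experiments.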

[9] = species: Canis familiaris; assay: Action potential amplitude at 0.1(ug/mL) concentration; type: functional, Canis lupus familiaris; outline: as §3
[10] = species: Canis familiaris; assay: Action potential amplitude at 0.3(ug/mL) concentration; type: functional, Canis lupus familiaris; outline: as §3
[11] = species: Canis familiaris; assay: Action potential amplitude at 1(ug/mL) concentration; type: functional, Canis lupus familiaris; outline: as §3
[12] = species: Canis familiaris; assay: Action potential amplitude at 10(ug/mL) concentration; type: functional, Canis lupus familiaris; outline: as §3
[13] = species: Canis familiaris; assay: Action potential amplitude at 3(ug/mL) concentration; type: functional, Canis lupus familiaris; outline: as §3
[14] = species: Canis familiaris; assay: Action potential duration at 75% repolarization at 0(ug/mL) concentration; type: functional, Canis lupus familiaris; outline: as §3
[15] = species: Canis familiaris; assay: Action potential duration at 75% repolarization at 0.1(ug/mL) concentration; type: functional, Canis lupus familiaris; outline: as §3
[16] = species: Canis familiaris; assay: Action potential duration at 75% repolarization at 0.3(ug/mL) concentration; type: functional, Canis lupus familiaris; outline: as §3
[17] = species: Canis familiaris; assay: Action potential duration at 75% repolarization at 1(ug/mL) concentration; type: functional, Canis lupus familiaris; outline: as §3
[18] = species: Canis familiaris; assay: Action potential duration at 75% repolarization at 10(ug/mL) concentration; type: functional, Canis lupus familiaris; outline: as §3
[19] = species: Canis familiaris; assay: Action potential duration at 75% repolarization at 3(ug/mL) concentration; type: functional, Canis lupus familiaris; outline: as §3
[20] = species: Canis familiaris; assay: Action potential duration at 90% repolarization at 0(ug/mL) concentration; type: functional, Canis lupus familiaris; outline: as §3
[21] = species: Canis familiaris; assay: Action potential duration at 90% repolarization at 0.1(ug/mL) concentration; type: functional, Canis lupus familiaris; outline: as §3
[22] = species: Canis familiaris; assay: Action potential duration at 90% repolarization at 0.3(ug/mL) concentration; type: functional, Canis lupus familiaris; outline: as §3
[23] = species: Canis familiaris; assay: Action potential duration at 90% repolarization at 1(ug/mL) concentration; type: functional, Canis lupus familiaris; outline: as §3
[24] = species: Canis familiaris; assay: Action potential duration at 90% repolarization at 10(ug/mL) concentration; type: functional, Canis lupus familiaris; outline: as §3
[25] = species: Canis familiaris; assay: Action potential duration at 90% repolarization at 3(ug/mL) concentration; type: functional, Canis lupus familiaris; outline: as §3
[26] = species: Canis familiaris; assay: Resting membrane potential at 0 (ug/mL) concentration; type: functional; details: Canis lupus familiaris; outline: as §3
[27] = species: Canis familiaris; assay: Resting membrane potential at 0.3 (ug/mL) concentration; type: functional; details: Canis lupus familiaris; outline: as §3
[28] = species: Canis familiaris; assay: Resting membrane potential at 1 (ug/mL) concentration; type: functional; details: Canis lupus familiaris; outline: as §3
[29] = species: Canis familiaris; assay: Resting membrane potential at 10 (ug/mL) concentration; type: functional; details: Canis lupus familiaris; outline: as §3
[30] = species: Canis familiaris; assay: Resting membrane potential at 3(ug/mL) concentration; type: functional; details: Canis lupus familiaris; outline: as §3
[31] = species: Canis familiaris; assay: Maximum upstroke velocity of the compound at 0 (ug/mL) concentration; type: functional, Canis lupus familiaris; outline: as §3
[32] = species: Canis familiaris; assay: Maximum upstroke velocity of the compound at 0.1 (ug/mL) concentration; type: functional, Canis lupus familiaris; outline: as §3
[33] = species: Canis familiaris; assay: Maximum upstroke velocity of the compound at 0.3 (ug/mL) concentration; type: functional, Canis lupus familiaris; outline: as §3
[34] = species: Canis familiaris; assay: Maximum upstroke velocity of the compound at 1 (ug/mL) concentration; type: functional, Canis lupus familiaris; outline: as §3
[35] = species: Canis familiaris; assay: Maximum upstroke velocity of the compound at 10 (ug/mL) concentration; type: functional, Canis lupus familiaris; outline: as §3
[36] = species: Canis familiaris; assay: Maximum upstroke velocity of the compound at 3 (ug/mL) concentration; type: functional, Canis lupus familiaris; outline: as §3
[37] = species: Canis familiaris; assay: Action potential duration at 50% repolarization at 0 ug/mL concentration; type: functional, Canis lupus familiaris; outline: as §3
[38] = species: Canis familiaris; assay: Action potential duration at 50% repolarization at 0.1(ug/mL) concentration; type: functional, Canis lupus familiaris; outline: as §3
[39] = species: Canis familiaris; assay: Action potential duration at 50% repolarization at 0.3(ug/mL) concentration; type: functional, Canis lupus familiaris; outline: as §3
[40] = species: Canis familiaris; assay: Action potential duration at 50% repolarization at 1(ug/mL) concentration; type: functional, Canis lupus familiaris; outline: as §3
[41] = species: Canis familiaris; assay: Action potential duration at 50% repolarization at 10(ug/mL) concentration; type: functional, Canis lupus familiaris; outline: as §3
[42] = species: Canis familiaris; assay: Action potential duration at 50% repolarization at 3(ug/mL) concentration; type: functional, Canis lupus familiaris; outline: as §3
[43] = species: Canis familiaris; assay: Resting membrane potential at 0.1 (ug/mL) concentration; type: functional; details: Canis lupus familiaris; outline: as §3
[44] = system: Canis familiaris; assay: The prolongation effect of the atrial and ventricular effective refractory period was measured before and after the administration at 1.0 mg/kg
[45] = system: Canis familiaris; assay: Concentration required for 50% inhibition of tachycardia induced by isoproterenol (0.5ug/mL, iv) in anesthetized dog; type: functional; details: Canis lupus familiaris, read-out: ID50 (the source's name)

Cl.Cn1c(N2CCN(CCCOc3ccc(NS(C)(=O)=O)cc3)CC2)cc(=O)n(C)c1=O
APD75 [1]: 1%
APD75 [2]: 10%
APD75 [3]: 3%
ERP [4]: 9.3%
ERP [5]: 7.1%
ERP [6]: 16.4%

CSc1ccccc1OCCCN1CCN(c2cc(=O)n(C)c(=O)n2C)CC1.Cl
APD75 [1]: 0%
APD75 [2]: 0%
APD75 [3]: 0%

Cn1c(N2CCN(Cc3ccc([N+](=O)[O-])cc3)CC2)cc(=O)n(C)c1=O.O=C(O)C(=O)O
APD75 [1]: 3%
APD75 [2]: 11%
APD75 [3]: 7%
ERP [5]: 0%
ERP [7]: 0%
ERP [6]: 7%

Cl.Cn1c(N2CCN(CCCOc3ccc(Cl)cc3)CC2)cc(=O)n(C)c1=O
APD75 [1]: 14%
APD75 [3]: 25%
ERP [4]: 13%
ERP [5]: 6.3%
ERP [6]: 24.3%

Cl.Cn1c(N2CCN(CCCCc3ccc([N+](=O)[O-])cc3)CC2)cc(=O)n(C)c1=O
APD75 [2]: 25%
APD75 [3]: 17%

Cl.Cn1c(NCCN(CCO)CCCc2ccc([N+](=O)[O-])cc2)cc(=O)n(C)c1=O
APA [8]: 104 mV
APA [9]: 101 mV
APA [10]: 102 mV
APA [11]: 103 mV
APA [12]: 107 mV
APA [13]: 104 mV
APD75 [14]: 313 ms
APD75 [15]: 340 ms
APD75 [16]: 372 ms
APD75 [17]: 428 ms
APD75 [18]: 529 ms
APD75 [19]: 485 ms
APD75 [1]: 22%
APD75 [3]: 38%
APD90 [20]: 344 ms
APD90 [21]: 371 ms
APD90 [22]: 409 ms
APD90 [23]: 471 ms
APD90 [24]: 584 ms
APD90 [25]: 533 ms
RMP [26]: -88 mV
RMP [27]: -87 mV
RMP [28]: -87 mV
RMP [29]: -90 mV
RMP [30]: -87 mV
Max dV/dt [31]: 356 V s-1
Max dV/dt [32]: 351 V s-1
Max dV/dt [33]: 348 V s-1
Max dV/dt [34]: 344 V s-1
Max dV/dt [35]: 339 V s-1
Max dV/dt [36]: 341 V s-1
APD50 [37]: 266 ms
APD50 [38]: 293 ms
APD50 [39]: 315 ms
APD50 [40]: 349 ms
APD50 [41]: 386 ms
APD50 [42]: 369 ms
RMP [43]: -85 mV

Cl.Cn1c(N2CCN(CCc3ccc([N+](=O)[O-])cc3)CC2)cc(=O)n(C)c1=O
APD75 [1]: 43%

CSc1ccc(OCCCN2CCN(c3cc(=O)n(C)c(=O)n3C)CC2)cc1.Cl
APD75 [1]: 4%
APD75 [2]: 25%
APD75 [3]: 13%
ERP [5]: 0%
ERP [6]: 15.4%
ERP [44]: 7.7%

CCN(CC)CCNC(=O)c1ccc(NS(C)(=O)=O)cc1 [SEMATILIDE]
APD75 [1]: 19%
APD75 [3]: 29%

CC(C)NCC(O)c1ccc(NS(C)(=O)=O)cc1 (centres undefined) [SOTALOL]
APD75 [1]: 0.7%
APD75 [2]: 11.2%
APD75 [3]: 8%

Cn1c(NCCNCCCc2ccc([N+](=O)[O-])cc2)cc(=O)n(C)c1=O.O=C(O)C(=O)O
APD75 [1]: 9%
APD75 [2]: 16%
APD75 [3]: 12%

CN(CCN(C)c1cc(=O)n(C)c(=O)n1C)CC(O)COc1ccccc1 (centres undefined)
APD75 [1]: 2.9%
APD75 [3]: 8%
ED50 [45]: 1 mg/kg

Cl.Cn1c(N2CCN(CCOc3ccc([N+](=O)[O-])cc3)CC2)cc(=O)n(C)c1=O
APD75 [1]: 8%
APD75 [2]: 43%
APD75 [3]: 22%

CS(=O)(=O)O.Cn1c(N2CCN(CCCOc3ccccc3)CC2)cc(=O)n(C)c1=O
APD75 [1]: 7%
APD75 [3]: 22%
ED50 [45]: > 5 mg/kg
